Tests used:
[1] = system: Plasma; experiment: Cmax in CD-1 mouse plasma at 10 mg/kg, po after 6 hrs by LC/MS analysis; assay type: ADME, organism-based; set-up: dose 10 mg/kg, route oral; conditions: in vivo
[2] = system: Liver; experiment: Half life in mouse liver microsomes at 1 uM by LC/MS/MS analysis; assay type: ADME, Microsome
[3] = AUC (0 to 6 hrs) in CD-1 mouse brain at 10 mg/kg, po by LC/MS analysis; assay type: ADME, organism-based; set-up: time < 6 hr, dose 10 mg/kg, route oral
[4] = Cytotoxicity against mouse ScN2a-cl3 cells after 5 days by calcein-AM assay; assay type: cell-based, N2a-cl3; conditions: read-out: LD50
Method in brief: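 Run alongside every EC50 measurement. Toxicity toward ScN2a-cl3 cells scored with the fluorescent probe calcein-AM.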

[5] = system: Brain; experiment: Cmax in CD-1 mouse brain at 10 mg/kg, po after 6 hrs by LC/MS analysis; assay type: ADME, organism-based; set-up: dose 10 mg/kg, route oral; conditions: in vivo
[6] = AUC (0 to 6 hrs) in CD-1 mouse plasma at 10 mg/kg, po by LC/MS analysis; assay type: ADME, organism-based; set-up: time < 6 hr, dose 10 mg/kg, route oral
[7] = Ratio of drug level in brain to plasma in CD-1 mouse at 10 mg/kg, po; assay type: ADME, organism-based; set-up: dose 10 mg/kg, route oral; conditions: brain and plasma, read-out: BPR

SMILES | Cmax [1] [µM] | t1/2 [2] [min] | AUC(0-t) at 6 h [3] [nM·h] | CC50 at 120 h [4] [µM] | Cmax [5] [µM] | AUC(0-t) at 6 h [6] [nM·h] | Kp [7]
CCN1CCN(c2ccc(NC(=O)c3ccc(-c4ccccn4)cc3)cc2)CC1 | 0.28 | 27 | 24200 | > 10 | 6.23 | 1050 | –
CCN1CCN(c2ccc(NC(=O)c3ccc(-c4cccnc4)cc3)cc2)CC1 | 0.21 | 29.2 | 3320 | > 10 | 1.44 | 250 | –
CCN1CCN(c2ccc(NC(=O)c3ccc(-c4ccncc4)cc3)cc2)CC1 | – | – | – | > 10 | – | – | –
CC(C)N1CCN(c2ccc(NC(=O)c3ccc(-c4ccccn4)cc3)cc2)CC1 | 0.32 | – | 280 | > 10 | 0.09 | 1200 | –
CC(C)N1CCN(c2ccc(NC(=O)c3ccc(-c4ccccn4)cc3)nc2)CC1 | 0.34 | – | 22300 | > 10 | 6 | 1260 | –
CC(C)N1CCN(c2ccc(NC(=O)c3ccc(-c4ccccn4)cc3)cn2)CC1 | – | – | – | > 10 | – | – | –
CC(C)N1CCN(c2ccc(NC(=O)c3ccc(-c4ccccn4)cc3)c(F)c2)CC1 | 0.65 | – | 39800 | > 10 | 17.3 | 1460 | –
CC(C)N1CCN(c2ccc(NC(=O)c3ccc(-c4ccccn4)cc3)cc2F)CC1 | 0.46 | – | 28700 | > 10 | 6.75 | 2280 | –
CN1CCN(c2ccc(NC(=O)c3ccc(-c4ccccc4)cc3)cc2)CC1 | – | – | – | > 5 | – | – | –
CCN1CCN(c2ccc(NC(=O)c3ccc(-c4ccccc4)cc3)cc2)CC1 | 0.37 | – | 25400 | – | 7.95 | 1090 | ≤ 10
CC(C)N1CCN(c2ccc(NC(=O)c3ccc(-c4ccccc4)cc3)cc2)CC1 | 0.27 | – | 7480 | > 10 | 2.52 | 970 | ≤ 10
